Reference: ChEMBL document CHEMBL4270646, “Novel antimalarial chloroquine- and primaquine-quinoxaline 1,4-di-N-oxide hybrids: Design, synthesis, Plasmodium life cycle stage profile, and preliminary toxicity studies” (Eur J Med Chem, 2018)
Active and inactive are the calls of the source. No cut-off for these calls is given here.

How the values were obtained:
[1] = test system: Plasmodium falciparum; assay: Antiplasmodial activity against chloroquine-sensitive Plasmodium falciparum 3D7 infected in human red blood cells assessed as reduction in parasite growth after 48 hrs by Hoechst 33342 staining based flow cytometric analysis; type: functional, organism-based; conditions: 3D7, 48 h
Summary of the method: (§1)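 Ring-stage cultures (>80% rings) at 1% parasitaemia in A+ human erythrocytes, 2% haematocrit. Medium RPMI 1640 with 10% A+ serum, 37°C, 5% CO2/5% O2. Compounds in DMSO at 1.56–100 µg/mL final, DMSO ≤1%. After 48 h, cells stained with Hoechst 33342 and 1×10^4 counted by flow cytometry. IC50 from logistic dose-response regression; three independent experiments in triplicate.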

[2] = test system: Plasmodium falciparum; assay: Antiplasmodial activity against the multidrug-resistant Plasmodium falciparum […] infected in human red blood cells assessed as reduction in parasite growth after 48 hrs by Hoechst 33342 staining based flow cytometric analysis; type: functional, organism-based; summary of the method: as §1
[3] = Selectivity index, ratio of CC50 for human HepG2 cells to IC50 for multidrug-resistant Plasmodium falciparum […]; type: toxicity; conditions: read-out: Ratio CC50/IC50
Summary of the method: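 Selectivity index = HepG2 CC50 / FCR-3 IC50. CC50 from MTT assay after 48 h exposure, A550. IC50 from 48 h Hoechst 33342 flow-cytometry assay.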

[4] = Cytotoxicity against human HepG2 cells assessed as reduction in cell viability after 48 hrs by MTT assay; type: cell-based
Summary of the method: (§2)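 Cells seeded at 2 × 10^5 per well and allowed 24 h at 37°C, 5% CO2 to form a monolayer. Dilutions added in triplicate and incubated 48 h. MTT (2 mg/mL) then added for 4 h, followed by DMSO for 20 min at room temperature. Absorbance read at 550 nm; DMSO diluent and untreated cells served as negative controls. CC50 derived from the curve.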

[5] = test system: Plasmodium falciparum; assay: Antiplasmodial activity against GFP-harboring Plasmodium falciparum sporozoites infected in human primary hepatocytes assessed as reduction in parasite growth treated every 24 hrs by DAPI staining-based fluorescence microscopic analysis; type: functional, organism-based
Summary of the method: (§3)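 Collagen-coated wells seeded with HepG2 (P. berghei), HepG2-CD81 (P. yoelii) or primary human hepatocytes (P. falciparum). Sporozoites added: 5×10^3 to 1×10^4 per well to the cell lines, 2.5×10^4 per well to hepatocytes. Compounds given at infection: top 10 µg/mL plus seven serial dilutions, renewed at 3 h and then every 24 h. Cultures grown 40 h (cell lines) or 8 days (hepatocytes) at 37°C. Methanol-fixed, HSP70 immunolabelled, DAPI counterstained. IC50 from logistic regression; triplicate.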

[6] = Cytotoxicity against human HepG2 cells expressing CD81 assessed as reduction in cell viability after 48 hrs by MTT assay; type: cell-based; summary of the method: as §2
[7] = Selectivity index, ratio of CC50 for human HepG2 cells expressing CD81 to IC50 for GFP-expressing Plasmodium yoelii sporozoites; type: toxicity; conditions: read-out: Ratio CC50/IC50
Summary of the method: (§4)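 Selectivity index = CC50 (matching cell) / IC50 (matching parasite). Cell–parasite pairs: HepG2-CD81 with P. yoelii, HepG2 with P. berghei, human hepatocytes with P. falciparum.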

[8] = Selectivity index, ratio of CC50 for human primary hepatocytes to IC50 for GFP-expressing Plasmodium falciparum sporozoites; type: toxicity; conditions: read-out: Ratio CC50/IC50; summary of the method: as §4
[9] = test system: Plasmodium berghei; assay: Antiplasmodial activity against GFP-harboring Plasmodium berghei sporozoites infected in human HepG2 cells assessed as reduction in parasite growth treated every 24 hrs by DAPI staining-based fluorescence microscopic analysis; type: functional, organism-based; conditions: HepG2, 24 h; summary of the method: as §3
[10] = test system: Plasmodium yoelii; assay: Antiplasmodial activity against Plasmodium yoelii 17XNL sporozoites infected in BALB/c mouse assessed as parasite burden at 100 mg/kg, po measured at day 4 by […] (reference value: 0.06%); type: functional
Summary of the method: (§5)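 BALB/c mice (6-8 weeks, 20-23 g), n=4 per hybrid group and n=5 per control. Dosed orally at 100 mg/kg (100 µL) on days -1, 0, +1 and +2. Vehicle was DMSO 100%; primaquine diphosphate given at 30 mg/kg daily. On day 0, 5 x 10^3 cryopreserved P. yoelii 17XNL sporozoites injected i.v. Parasitaemia read by Giemsa smear and SYBR Green flow cytometry. Groups compared by Kruskal-Wallis test.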

[11] = Cytotoxicity against human primary hepatocytes assessed as reduction in cell viability after 48 hrs by MTT assay; type: cell-based, Hepatocyte; summary of the method: as §2
[12] = test system: Plasmodium yoelii; assay: Antiplasmodial activity against GFP-harboring Plasmodium yoelii sporozoites infected in human HepG2 cells expressing CD81 assessed as reduction in parasite growth treated every 24 hrs by DAPI staining-based fluorescence microscopic analysis; type: functional, organism-based; conditions: HepG2, 24 h; summary of the method: as §3
[13] = Selectivity index, ratio of CC50 for human HepG2 cells to IC50 for GFP-expressing Plasmodium berghei sporozoites; type: toxicity; conditions: read-out: Ratio CC50/IC50; summary of the method: as §4
[14] = test system: Plasmodium yoelii; assay: Antiplasmodial activity against GFP-harboring Plasmodium yoelii sporozoites infected in human HepG2 cells expressing CD81 assessed as reduction in parasite growth at 10 ug/ml treated every 24 hrs by DAPI staining-based fluorescence microscopic analysis; type: functional, organism-based; summary of the method: as §3
[15] = test system: Plasmodium falciparum; assay: Antiplasmodial activity against GFP-harboring Plasmodium falciparum sporozoites infected in human primary hepatocytes assessed as reduction in parasite growth at 10 ug/ml treated every 24 hrs by DAPI staining-based fluorescence microscopic analysis; type: functional, organism-based; summary of the method: as §3
[16] = test system: Plasmodium berghei; assay: Antiplasmodial activity against GFP-harboring Plasmodium berghei sporozoites infected in human HepG2 cells assessed as reduction in parasite growth at 10 ug/ml treated every 24 hrs by DAPI staining-based fluorescence microscopic analysis; type: functional, organism-based; summary of the method: as §3
[17] = test system: Plasmodium berghei; assay: Potency index, ratio of primaquine IC50 to compound IC50 for GFP-expressing Plasmodium berghei sporozoites infected in human HepG2 cells; type: functional
[18] = test system: Plasmodium berghei; assay: (§6) Antiplasmodial activity against GFP-expressing gametocytes of Plasmodium berghei sporozoites in Anopheles stephensi mosquitoes feeded on blood from infected Swiss mouse assessed as reduction in number of oocysts in mosquito midgut at 100 mg/kg, ip pretreated for 1.5 hrs followed by blood feeding of mosquito and measured at 8 days post mosquitoes infection by fluorescence microscopic method relative to control; type: functional; parameters: scale not given: the % may be the effect or the level left
Summary of the method: (§7)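 Swiss mice (female, 6 weeks) infected i.p. with PbGFP-infected red cells (200 µL, 3000 parasites/µL). Gametocytes monitored 4 days by Giemsa smear and exflagellation. Hybrid given i.p. at 100 mg/kg in DMSO 1.5 h before A. stephensi fed 1 h on mice with 1% gametocytes. Controls were untreated and DMSO-treated mice. Thirty mosquitoes per group dissected after 8 days. Midgut oocysts counted by fluorescence microscopy against control mosquitoes taken as 100%.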

[19] = test system: Plasmodium berghei; assay: as §6, with “in” for “in number of oocysts in”, “infection” for “midgut”; type: functional; parameters: scale not given: the % may be the effect or the level left; summary of the method: as §7
[20] = test system: Plasmodium yoelii; assay: Antiplasmodial activity against Plasmodium yoelii 17XNL sporozoites infected in BALB/c mouse assessed as pre-patent time period of parasitaemia at 100 mg/kg, po measured at day 4 by […]; type: functional; summary of the method: as §5
[21] = test system: Plasmodium yoelii; assay: Antiplasmodial activity against Plasmodium yoelii 17XNL sporozoites infected in BALB/c mouse assessed as parasite reduction at 100 mg/kg, po measured at day 1 to day 4 by […]; type: functional, organism-based; summary of the method: as §5
[22] = test system: Plasmodium yoelii; assay: Antiplasmodial activity against Plasmodium yoelii 17XNL sporozoites infected in BALB/c mouse assessed as decrease in parasitaemia in blood at 100 mg/kg, po measured at day 4 by […] relative to control; type: functional; parameters: scale not given: the % may be the effect or the level left; summary of the method: as §5
[23] = test system: Mus musculus; assay: Acute toxicity in BALB/c mouse assessed as ulcerated congestion in stomach at 500 mg/kg, po administered as single dose measured at day 14 by […]; type: organism-based; conditions: in vivo
Summary of the method: (§8)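 Female BALB/c mice, groups of three, single oral dose; vehicle DMSO 100% for controls. Mice euthanised with CO2 on day 14, or earlier if suffering. Gross necropsy performed. Spleen, liver and kidney fixed in formaldehyde 37%, stained with haematoxylin and eosin and examined by light microscopy.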

[24] = test system: Mus musculus; assay: Acute toxicity in BALB/c mouse assessed as necrosis of kidney at 500 mg/kg, po administered as single dose measured at day 14 by haematoxylin and eosin staining based microscopic analysis; type: organism-based; conditions: in vivo; summary of the method: as §8
[25] = test system: Mus musculus; assay: Acute toxicity in BALB/c mouse assessed as necrosis of liver at 500 mg/kg, po administered as single dose measured at day 14 by haematoxylin and eosin staining based microscopic analysis; type: organism-based; conditions: in vivo; summary of the method: as §8

Cc1c(C(=O)NCCNc2ccnc3cc(Cl)ccc23)[n+]([O-])c2ccccc2[n+]1[O-]
IC50 [1]: 0.78 µM | IC50 [2]: 1900 nM | selectivity ratio [3]: 30.6 | CC50 at 48 h [4]: 58.2 µM

CCN(CC)CCCC(C)Nc1ccnc2cc(Cl)ccc12 (centres undefined) [CHLOROQUINE]
CC50 at 48 h [4]: 137 µM

COc1cc(NC(C)CCCNC(=O)c2c(C)[n+]([O-])c3ccc(C)cc3[n+]2[O-])c2ncccc2c1 (centres undefined)
IC50 [1]: 44.9 µM | IC50 [5]: 7.21 µM | CC50 at 48 h [6]: > 207 µM | selectivity ratio [7]: 14.7 | selectivity ratio [8]: 28.6 | IC50 [2]: 50600 nM | IC50 [9]: 6.34 µM | Activity [10]: 0.03% | CC50 at 48 h [11]: > 207 µM | selectivity ratio [3]: 2.17 | IC50 [12]: 14 µM | selectivity ratio [13]: 17.3 | CC50 at 48 h [4]: 110 µM

COc1cc(NC(C)CCCNC(=O)c2c(C)[n+]([O-])c3ccc(OC)cc3[n+]2[O-])c2ncccc2c1 (centres undefined)
IC50 [1]: 27 µM | CC50 at 48 h [6]: > 204 µM | inhibition [14]: inactive | IC50 [2]: 30700 nM | IC50 [9]: 14.1 µM | Activity [10]: 0.02% | CC50 at 48 h [11]: > 204 µM | selectivity ratio [3]: > 6.63 | selectivity ratio [13]: > 14.5 | CC50 at 48 h [4]: > 204 µM | inhibition [15]: inactive

Cc1cc2c(cc1C)[n+]([O-])c(C(=O)NCCNc1ccnc3cc(Cl)ccc13)c(C)[n+]2[O-]
IC50 [1]: 0.68 µM | inhibition [14]: inactive | IC50 [2]: 900 nM | selectivity ratio [3]: 71.7 | inhibition [16]: inactive | CC50 at 48 h [4]: 64.5 µM | inhibition [15]: inactive

COc1cc(NC(C)CCCNC(=O)c2c(C)[n+]([O-])c3ccc(Cl)cc3[n+]2[O-])c2ncccc2c1 (centres undefined)
IC50 [1]: 62.6 µM | IC50 [5]: 3.64 µM | CC50 at 48 h [6]: > 198 µM | selectivity ratio [7]: 34.7 | selectivity ratio [8]: 54.5 | IC50 [2]: 36000 nM | Ratio IC50 [17]: 3.2 | IC50 [9]: 1.14 µM | Activity [10]: 0.01% | CC50 at 48 h [11]: > 198 µM | selectivity ratio [3]: 3.34 | IC50 [12]: 5.71 µM | Activity [18]: 77% | Activity [19]: 23% | selectivity ratio [13]: 136 | CC50 at 48 h [4]: 155 µM

COc1ccc2c(c1)[n+]([O-])c(C(=O)NCCNc1ccnc3cc(Cl)ccc13)c(C)[n+]2[O-]
IC50 [1]: 2.11 µM | IC50 [2]: 2070 nM | selectivity ratio [3]: 44.8 | CC50 at 48 h [4]: 92.7 µM

COc1cc(NC(C)CCCNC(=O)c2c(C)[n+]([O-])c3cc(C)c(C)cc3[n+]2[O-])c2ncccc2c1 (centres undefined)
IC50 [1]: 30.8 µM | IC50 [5]: 8.11 µM | CC50 at 48 h [6]: > 202 µM | selectivity ratio [8]: 20.2 | IC50 [2]: 52900 nM | IC50 [9]: 11.3 µM | Activity [10]: 0.06% | CC50 at 48 h [11]: > 202 µM | selectivity ratio [3]: > 3.82 | selectivity ratio [13]: > 17.8 | CC50 at 48 h [4]: > 202 µM

Cc1ccc2c(c1)[n+]([O-])c(C(=O)NCCNc1ccnc3cc(Cl)ccc13)c(C)[n+]2[O-]
IC50 [1]: 0.57 µM | IC50 [2]: 2240 nM | selectivity ratio [3]: 14 | CC50 at 48 h [4]: 31.4 µM

Cc1c(C(=O)NCCNc2ccnc3cc(Cl)ccc23)[n+]([O-])c2cc(Cl)ccc2[n+]1[O-]
IC50 [1]: 0.52 µM | IC50 [5]: 6.39 µM | CC50 at 48 h [6]: 69.9 µM | selectivity ratio [7]: 4.78 | selectivity ratio [8]: 9.56 | IC50 [2]: 400 nM | IC50 [9]: 10.1 µM | CC50 at 48 h [11]: 61.1 µM | selectivity ratio [3]: 54.6 | IC50 [12]: 14.6 µM | selectivity ratio [13]: 2.15 | CC50 at 48 h [4]: 21.8 µM

COc1cc(NC(C)CCCN)c2ncccc2c1 (centres undefined) [PRIMAQUINE]
IC50 [1]: 9.86 µM | Time [20]: 24 h | Activity [21]: inactive | Activity [22]: 100% | Activity [23]: Toxic | CC50 at 48 h [6]: 69.8 µM | Activity [24]: Non-Toxic | selectivity ratio [7]: 32.8 | selectivity ratio [8]: 136 | IC50 [2]: 1100 nM | IC50 [9]: 3.65 µM | selectivity ratio [3]: 109 | IC50 [12]: 2.13 µM | Activity [25]: Non-Toxic | selectivity ratio [13]: 33 | CC50 at 48 h [4]: 120 µM
